Experiments:
Pseudomonas aeruginosa = test: Minimum antimicrobial inhibitory concentration against Pseudomonas aeruginosa MGH-2; type: functional
How it was run: (§1)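 Serial twofold tube dilution in tryptose phosphate broth. Each compound was prepared as a 1000 μg/mL aqueous stock and diluted in double-strength broth, then 2×10^5 cells were added. Tubes were incubated aerobically at 37 °C for 24 h. The MIC was taken as the lowest concentration with no visible growth.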

Klebsiella pneumoniae = test: Minimum inhibitory concentration against Klebsiella pneumonia 39645; type: functional; how it was run: as §1
Streptococcus mutans = test: Minimum plaque inhibitory concentration using a standard test organism, Streptococcus mutans OMZ-61; type: functional, organism-based
How it was run: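 Ceramic hydroxylapatite plates were soaked twice for 1 min each in compound at […] (aqueous), air-dried and rinsed, then hung in sucrose beef-extract medium (pH 7.0) inoculated with late-log S. mutans OMZ-61. Incubation was anaerobic at 37 °C for 24 h, and treatment plus reinoculation were repeated for a second 24 h. Plaque was stained with 1% FD&C Red No. 3 and scored visually. The value is the lowest concentration giving no plaque while medium growth matched control.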

Proteus mirabilis = test: Minimum antimicrobial inhibitory concentration against Proteus mirabilis MGH-1; type: functional; how it was run: as §1
Escherichia coli [1] = test: Antimicrobial minimum inhibitory concentration against Escherichia coli 100/B22; type: functional; how it was run: as §1
Escherichia coli [2] = test: Minimum inhibitory concentration against Escherichia coli (Vogel); type: functional; how it was run: as §1
Escherichia coli [3] = test: Antimicrobial minimum inhibitory concentration against Escherichia coli AB1932-1; type: functional; how it was run: as §1
Staphylococcus aureus = test: Minimum antimicrobial inhibitory concentration against Staphylococcus aureus; type: functional; how it was run: as §1

SMILES	MIC (Pseudomonas aeruginosa) [µg/mL]	MIC (Klebsiella pneumoniae) [µg/mL]	Concentration (Streptococcus mutans) [%]	MIC (Proteus mirabilis) [µg/mL]	MIC (Escherichia coli [1]) [µg/mL]	MIC (Escherichia coli [2]) [µg/mL]	MIC (Escherichia coli [3]) [µg/mL]	MIC (Staphylococcus aureus) [µg/mL]
Br.Br.CCCCCCCN=c1ccn(CCCCCn2ccc(=NCCCCCCC)cc2)cc1	125	31.3	> 1	> 125	7.8	31.3	3.9	0.5
CCCCCCCCN=c1ccn(CCCCCCCCCn2ccc(=NCCCCCCCC)cc2)cc1.Cl.Cl	3.9	2	0.003	15.6	1	1	1	1
Br.Br.CCCCC(CC)CN=c1ccn(CCCCCCCCCn2ccc(=NCC(CC)CCCC)cc2)cc1 (configuration not stated)	125	7.8	0.004	125	1	1	1	0.3
Br.Br.Clc1ccc(N=c2ccn(CCCCCn3ccc(=Nc4ccc(Cl)cc4)cc3)cc2)cc1	> 125	> 125	> 1	> 125	125	125	31.3	7.8
Br.Br.CCCCCCCCCCN=c1ccn(CCCCCCCCCCCCn2ccc(=NCCCCCCCCCC)cc2)cc1	15.6	31.3	0.1	15.6	15.6	7.8	31.3	2
CCCCCCCN=c1ccn(CCCCCCCCCCCCCCn2ccc(=NCCCCCCC)cc2)cc1.Cl.Cl	2	3.9	0.01	3.9	1	2	1	1
Br.Br.Fc1ccc(N=c2ccn(CCCCCCCCn3ccc(=Nc4ccc(F)cc4)cc3)cc2)cc1	> 62.5	> 62.5	> 1	> 125	15.6	15.6	7.8	2
Br.Br.CCCCCCCCCCN=c1ccn(CCCCCCCCCCn2ccc(=NCCCCCCCCCC)cc2)cc1	15.6	31.3	0.01	7.8	15.6	7.8	15.6	2
Br.Br.CCCCCCCCCCCCN=c1ccn(CCCCCCCCCCn2ccc(=NCCCCCCCCCCCC)cc2)cc1	> 62.5	> 62.5	0.1	> 62.5	> 62.5	> 62.5	> 62.5	15.6
Br.Br.CCCCCCCCCCN=c1ccn(CCCCCCCCn2ccc(=NCCCCCCCCCC)cc2)cc1	7.8	3.9	0.01	7.8	3.9	2	7.8	1
Br.Br.CCCCCCN=c1ccn(CCCCCCCCCCn2ccc(=NCCCCCC)cc2)cc1	31.3	3.9	> 1	31.3	2	2	1	0.2
Br.Br.CCCCCCCN=c1ccn(CCCCn2ccc(=NCCCCCCC)cc2)cc1	> 250	> 125	> 1	> 250	15.6	31.3	7.8	1
Br.Br.CCCCCCCCCCCCN=c1ccn(CCCCCCCCCCCCn2ccc(=NCCCCCCCCCCCC)cc2)cc1	> 62.5	> 62.5	0.1	> 62.5	> 62.5	> 62.5	> 62.5	31.3
Br.Br.c1cn(CCCCCn2ccc(=NC3CCCCC3)cc2)ccc1=NC1CCCCC1	> 500	> 500	> 1	> 500	> 500	> 500	> 500	125
Br.Br.CCCCCCCCCCN=c1ccn(CCCCCCCCCn2ccc(=NCCCCCCCCCC)cc2)cc1	7.8	15.6	0.01	7.8	3.9	2	7.8	1
Br.Br.N=c1ccn(CCCCCCCCCCn2ccc(=N)cc2)cc1	500	250	> 1	> 500	62.5	62.5	31.3	7.8
Br.Br.CCCCCCN=c1ccn(CCCCCCn2ccc(=NCCCCCC)cc2)cc1	> 125	125	1	> 250	7.8	31.3	7.8	0.5
Br.Br.CCCCC(CC)CN=c1ccn(CCCCCCCCCCCCn2ccc(=NCC(CC)CCCC)cc2)cc1 (configuration not stated)	3.9	2	0.004	3.9	1	1	1	0.5
CS(=O)(=O)O.CS(=O)(=O)O.Clc1ccc(N=c2ccn(CCCCCCn3ccc(=Nc4ccc(Cl)cc4)cc3)cc2)cc1	500	500	> 1	500	15.6	15.6	3.9	3.9
Br.Br.CCCCCCCCCCCCN=c1ccn(CCCCCCn2ccc(=NCCCCCCCCCCCC)cc2)cc1	> 62.5	> 62.5	0.1	> 62.5	62.5	31.3	> 62.5	7.8
Br.Br.CCCCCCCCN=c1ccn(CCCCCCCn2ccc(=NCCCCCCCC)cc2)cc1	31.3	1	0.005	7.8	1	2	1	0.5
Br.Br.CCCCC(CC)CN=c1ccn(CCCCCCn2ccc(=NCC(CC)CCCC)cc2)cc1 (configuration not stated)	> 250	125	> 1	> 125	3.9	7.8	2	0.5
CCCCCCCN=c1ccn(CCCCCCn2ccc(=NCCCCCCC)cc2)cc1.Cl.Cl	> 62.5	3.9	> 1	> 125	2	3.9	2	0.2
CS(=O)(=O)O.CS(=O)(=O)O.Clc1ccc(N=c2ccn(CCCCn3ccc(=Nc4ccc(Cl)cc4)cc3)cc2)cc1	> 125	> 250	> 1	> 250	15.6	15.6	7.8	7.8
